PMC2788151 (Journal of immunology (Baltimore, Md. : 1950), 2009)
Non-standard residues stand in square brackets, D forms with d. Residues, ends and D or L forms follow the SMILES beside them. No end group written: not given here. *: point of attachment. Biotin = O=C1N[C@H]2[C@H](CS[C@H]2CCCCC(=O)*)N1; pY = N[C@@H](Cc1ccc(OP(=O)(O)O)cc1)C(=O)O

Experiments:
[1] = target: T1, Recombinant human Dok1 PTB domain (amino acids 140–268) (Homo sapiens, UniProt Q99704); format: binding
T1 sequence (Q99704 140-268): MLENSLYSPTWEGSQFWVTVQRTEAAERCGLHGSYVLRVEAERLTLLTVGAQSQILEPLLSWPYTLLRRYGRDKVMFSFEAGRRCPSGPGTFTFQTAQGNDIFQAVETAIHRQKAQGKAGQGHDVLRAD
Summary of the method: (§1)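 On a BIAcore 3000, ~4000 RU streptavidin was amine-coupled to CM5 chips at 25°C, then 50–150 RU biotinylated human phosphotyrosine peptides (CD200R tail, singly or doubly phosphorylated) were captured. Increasing concentrations of monomeric recombinant soluble PTB domain were passed over at 37°C to reach equilibrium binding. Signal from non-phosphorylated-peptide or streptavidin-only flow cells was subtracted, and the data were fitted to hyperbolas.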

[2] = target: T2, Recombinant human Dok2 PTB domain (amino acids 133–259) (Homo sapiens, UniProt O60496); format: binding
T2 sequence (O60496 133-259): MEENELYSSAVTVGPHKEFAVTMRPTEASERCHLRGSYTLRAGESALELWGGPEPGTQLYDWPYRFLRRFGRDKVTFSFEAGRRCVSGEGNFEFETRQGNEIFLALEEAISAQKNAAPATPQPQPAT
Summary of the method: as §1

[3] = target: CD200R pY1,2 peptide (human); assay: SPR
CD200R pY1,2 peptide (human), sequence (Q8TD46 309-329): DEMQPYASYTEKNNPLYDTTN

[4] = target: CD200R pY1 peptide (human); assay: SPR
[5] = target: CD200R pY1,3 peptide (human); assay: SPR
[6] = target: CD200R pY3 peptide (human); assay: SPR
[7] = target: T3, Recombinant human Dok2 PTB domain (amino acids 133-259) (human, UniProt O60496 133-259); assay: SPR
T3 sequence (looked up): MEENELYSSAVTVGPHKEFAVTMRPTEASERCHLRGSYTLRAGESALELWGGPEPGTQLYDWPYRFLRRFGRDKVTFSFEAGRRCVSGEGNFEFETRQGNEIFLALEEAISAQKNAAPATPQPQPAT

[8] = target: T4, Recombinant human Dok1 PTB domain (amino acids 140-268) (human, UniProt Q99704 140-268); assay: SPR
T4 sequence (looked up): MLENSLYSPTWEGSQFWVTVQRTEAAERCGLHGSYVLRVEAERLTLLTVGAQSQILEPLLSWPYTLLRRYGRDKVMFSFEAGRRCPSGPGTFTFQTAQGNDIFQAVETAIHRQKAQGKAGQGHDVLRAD

CSCC[C@H](NC(=O)[C@H](CCC(=O)O)NC(=O)[C@H](CC(=O)O)NC(=O)CCCC[C@@H]1SC[C@@H]2NC(=O)N[C@@H]21)C(=O)N[C@@H](CCC(N)=O)C(=O)N1CCC[C@H]1C(=O)N[C@@H](Cc1ccc(O)cc1)C(=O)N[C@@H](C)C(=O)N[C@@H](CO)C(=O)N[C@@H](Cc1ccc(O)cc1)C(=O)N[C@H](C(=O)N[C@@H](CCC(=O)O)C(=O)N[C@@H](CCCCN)C(=O)N[C@@H](CC(N)=O)C(=O)N[C@@H](CC(N)=O)C(=O)N1CCC[C@H]1C(=O)N[C@@H](CC(C)C)C(=O)N[C@@H](Cc1ccc(OP(=O)(O)O)cc1)C(=O)N[C@@H](CC(=O)O)C(=O)N[C@H](C(=O)N[C@H](C(=O)N[C@@H](CC(N)=O)C(=O)O)[C@@H](C)O)[C@@H](C)O)[C@@H](C)O [CD200R pY3] (Biotin-DEMQPYASYTEKNNPL[pY]DTTN-OH)
Kd [1]: 7.3 µM | Kd [2]: 1.4 µM

CC[C@H](C)[C@H](NC(=O)[C@H](CCC(=O)O)NC(=O)[C@@H](NC(=O)CCCC[C@@H]1SC[C@@H]2NC(=O)N[C@@H]21)[C@@H](C)O)C(=O)N[C@H](C(=O)N[C@@H](CC(N)=O)C(=O)N1CCC[C@H]1C(=O)N[C@@H](CC(N)=O)C(=O)N[C@@H](Cc1ccc(OP(=O)(O)O)cc1)C(=O)N[C@@H](CCSC)C(=O)NCC(=O)N[C@H](C(=O)NCC(=O)N1CCC[C@H]1C(=O)O)C(C)C)[C@@H](C)CC [SHIP pY917] (Biotin-TEIINPN[pY]MGVGP-OH)
Kd [1]: 13 µM

Recombinant human Dok1 PTB domain (amino acids 140-268) (from UniProt Q99704 140-268) (domain or fragment)
Kd [3]: 8.4 µM | Kd [4]: 14 µM | Kd [5]: 6.2 µM | Kd [6]: 7.3 µM

CSCC[C@H](NC(=O)[C@H](CCC(=O)O)NC(=O)[C@H](CC(=O)O)NC(=O)CCCC[C@@H]1SC[C@@H]2NC(=O)N[C@@H]21)C(=O)N[C@@H](CCC(N)=O)C(=O)N1CCC[C@H]1C(=O)N[C@@H](Cc1ccc(OP(=O)(O)O)cc1)C(=O)N[C@@H](C)C(=O)N[C@@H](CO)C(=O)N[C@@H](Cc1ccc(O)cc1)C(=O)N[C@H](C(=O)N[C@@H](CCC(=O)O)C(=O)N[C@@H](CCCCN)C(=O)N[C@@H](CC(N)=O)C(=O)N[C@@H](CC(N)=O)C(=O)N1CCC[C@H]1C(=O)N[C@@H](CC(C)C)C(=O)N[C@@H](Cc1ccc(O)cc1)C(=O)N[C@@H](CC(=O)O)C(=O)N[C@H](C(=O)N[C@H](C(=O)N[C@@H](CC(N)=O)C(=O)O)[C@@H](C)O)[C@@H](C)O)[C@@H](C)O [CD200R pY1] (Biotin-DEMQP[pY]ASYTEKNNPLYDTTN-OH)
Kd [1]: 14 µM

Recombinant human Dok2 PTB domain (amino acids 133-259) (from UniProt O60496 133-259) (domain or fragment)
Kd [5]: 0.6 µM | Kd [6]: 1.4 µM

CSCC[C@H](NC(=O)[C@H](CCC(=O)O)NC(=O)[C@H](CC(=O)O)NC(=O)CCCC[C@@H]1SC[C@@H]2NC(=O)N[C@@H]21)C(=O)N[C@@H](CCC(N)=O)C(=O)N1CCC[C@H]1C(=O)N[C@@H](Cc1ccc(OP(=O)(O)O)cc1)C(=O)N[C@@H](C)C(=O)N[C@@H](CO)C(=O)N[C@@H](Cc1ccc(OP(=O)(O)O)cc1)C(=O)N[C@H](C(=O)N[C@@H](CCC(=O)O)C(=O)N[C@@H](CCCCN)C(=O)N[C@@H](CC(N)=O)C(=O)N[C@@H](CC(N)=O)C(=O)N1CCC[C@H]1C(=O)N[C@@H](CC(C)C)C(=O)N[C@@H](Cc1ccc(O)cc1)C(=O)N[C@@H](CC(=O)O)C(=O)N[C@H](C(=O)N[C@H](C(=O)N[C@@H](CC(N)=O)C(=O)O)[C@@H](C)O)[C@@H](C)O)[C@@H](C)O [CD200R pY1,2] (Biotin-DEMQP[pY]AS[pY]TEKNNPLYDTTN-OH)
Kd [1]: 8.4 µM

CSCC[C@H](NC(=O)[C@H](CCC(=O)O)NC(=O)CCCC[C@@H]1SC[C@@H]2NC(=O)N[C@@H]21)C(=O)N[C@@H](Cc1ccccc1)C(=O)N[C@@H](CCC(=O)O)C(=O)N[C@@H](CC(N)=O)C(=O)N1CCC[C@H]1C(=O)N[C@@H](CC(C)C)C(=O)N[C@@H](Cc1ccc(OP(=O)(O)O)cc1)C(=O)NCC(=O)N[C@@H](CO)C(=O)N[C@@H](CC(C)C)C(=O)N[C@@H](CO)C(=O)N[C@@H](CO)C(=O)O [SHIP pY1022] (Biotin-EMFENPL[pY]GSLSS-OH)
Kd [1]: 13 µM

CSCC[C@H](NC(=O)[C@H](CCC(=O)O)NC(=O)[C@H](CC(=O)O)NC(=O)CCCC[C@@H]1SC[C@@H]2NC(=O)N[C@@H]21)C(=O)N[C@@H](CCC(N)=O)C(=O)N1CCC[C@H]1C(=O)N[C@@H](Cc1ccc(OP(=O)(O)O)cc1)C(=O)N[C@@H](C)C(=O)N[C@@H](CO)C(=O)N[C@@H](Cc1ccc(O)cc1)C(=O)N[C@H](C(=O)N[C@@H](CCC(=O)O)C(=O)N[C@@H](CCCCN)C(=O)N[C@@H](CC(N)=O)C(=O)N[C@@H](CC(N)=O)C(=O)N1CCC[C@H]1C(=O)N[C@@H](CC(C)C)C(=O)N[C@@H](Cc1ccc(OP(=O)(O)O)cc1)C(=O)N[C@@H](CC(=O)O)C(=O)N[C@H](C(=O)N[C@H](C(=O)N[C@@H](CC(N)=O)C(=O)O)[C@@H](C)O)[C@@H](C)O)[C@@H](C)O [CD200R pY1,3] (Biotin-DEMQP[pY]ASYTEKNNPL[pY]DTTN-OH)
Kd [1]: 6.2 µM | Kd [2]: 0.6 µM

Biotin-TEIINPN[pY]MGVGP [SHIP pY917 peptide]
Kd [7]: > 30 µM

Biotin-EMLENSL[pY]SPTW [Dok1 pY146 peptide]
Kd [8]: 6.9 µM

Biotin-CMEENEL[pY]SSAV [Dok2 pY139 peptide]
Kd [8]: 3.3 µM
